Activity data for one compound are collected here from ChEMBL document CHEMBL1128600, “The cholesterol derivative of a triantennary galactoside with high affinity for hepatic asialoglycoprotein receptor: a potent cholesterol lowering agent” (J Med Chem, 1995).

For assay [1], the species on record is Homo sapiens. The experiment in a line: Particle size of HDL after incubation with the compound (0.01%). The assay is classed as functional. Summed up: (§1)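 Lipoproteins (LDL 1.019–1.063, HDL 1.063–1.21 ×10³ kg/m³) isolated from human serum by KBr/NaCl density-gradient ultracentrifugation. LDL (0.5 mg/mL) or HDL (2.0 mg/mL) incubated 10 min at room temperature in PBS pH 7.40 with 0–0.33% (w/v) agent. Size measured by photon correlation spectroscopy (120°, 632 nm, 72 s accumulation) and reported as mass-weighted mean ± standard error.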

The species named for assay [2] is Homo sapiens. The assay is described as follows: Particle size of LDL after incubation with the compound (0.0055%). In kind it is functional. Summed up: as §1

On to `C[C@@H]1CC[C@@]2(OC1)O[C@H]1[C@@H](O)[C@H]3[C@@H]4CC[C@H]5C[C@@H](O[C@@H]6O[C@H](CO)[C@H](O[C@@H]7O[C@H](CO)C(O)[C@H](O[C@@H]8OC[C@@H](O)[C@H](O)[C@H]8O)[C@H]7O[C@@H]7O[C@H](CO)[C@H](O)[C@H](O[C@@H]8O[C@H](CO)[C@@H](O)[C@H](O)[C@H]8O)[C@H]7O)[C@H](O)[C@H]6O)[C@H](O)C[C@]5(C)[C@H]4CC[C@]3(C)[C@H]1[C@@H]2C` (some centres not stated), for which the Activity entry in the assay listed under Homo sapiens [1] and in the assay listed under Homo sapiens [2] was “Increase” in each case.
